Hits are enriched below; roughly 4.8% of the tested compounds scored in any of these assays.
ATG4B inh = inhibitors of human ATG4B cysteine protease; actives 0.51% (n = 340,000); inhibition, % at 8.33 µM; Q9Y4P1; ATG4B cleavage of LC3-PLA2, NBD-HPC fluorescence, 1 h; AID 504462; in the data active = inhibition above about 40%
Target sequence (Q9Y4P1 whole entry, looked up): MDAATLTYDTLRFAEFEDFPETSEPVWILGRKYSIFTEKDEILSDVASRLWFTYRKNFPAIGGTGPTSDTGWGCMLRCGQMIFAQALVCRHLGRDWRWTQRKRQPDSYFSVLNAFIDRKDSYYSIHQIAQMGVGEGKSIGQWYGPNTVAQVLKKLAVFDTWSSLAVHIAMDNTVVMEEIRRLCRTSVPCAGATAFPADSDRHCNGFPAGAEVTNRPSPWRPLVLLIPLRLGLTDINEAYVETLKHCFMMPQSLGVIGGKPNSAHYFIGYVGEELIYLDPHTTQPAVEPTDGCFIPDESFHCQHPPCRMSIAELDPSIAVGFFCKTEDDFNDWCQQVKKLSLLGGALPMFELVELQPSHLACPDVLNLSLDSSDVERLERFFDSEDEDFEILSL
Calb FLC = affects C. albicans growth with fluconazole. growth inhibition, % (test concentration not listed). actives 0.57% (n = 300,000). C. albicans CaCi-2 (fluconazole-resistant clinical isolate) + fluconazole, Alamar Blue growth, 48 h. AID 1979;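 active = growth inhibition above about 58% in most replicates, limit read from the data, passing the limit was not always enough; inconclusive = exactly half the replicates above a set limit; inactive = most replicates below a set limit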;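 also: all wells also contain fluconazole at 8 µg/ml as a sub-toxic cotreatment; 0% = median of DMSO wells and 100% = median of geldanamycin control wells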
UCH37 DUB inh = human UCH37 deubiquitinating enzyme inhibition; Q9Y5K5; purified proteasome/UCH37, Ub-AMC cleavage fluorescence; inhibition, % (no concentration beside the values); actives 0.33% (n = 330,000); AID 588478;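 active = mean inhibition over replicate wells above about 20%, limit read from the data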;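 also: 0% = compound-free wells with enzyme and 100% = wells lacking proteasome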
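system = Proteasome-associated human UCH37 deubiquitinase | amount = 0.15 nM proteasome as dispensed | medium = pH 7.4 Tris-HCl (50 mM) with ovalbumin, ATP-MgCl2, DTT | incubation = 30 min preincubation with enzyme, 25 min cleavage at room temperature | detection = AMC fluorescence 355/460 nm | read-out basis = percent inhibition | controls = no-proteasome and no-compound wells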
NLRP3 yeast inh = inhibitors of NALP3 inflammasome in yeast | Yeast reconstituted NLRP3/ASC/caspase-1, beta-gal luminescence, 24 h | inhibition, % at 10 µM | actives 0.39% (n = 330,000) | AID 2825;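 active = inhibition of 50% or more; inactive = inhibition below 50%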;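 also: plate controls were induced DMSO wells for no effect and uninduced yeast grown without galactose for full effect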
ALR inh = blocks human ALR sulfhydryl oxidase activity; actives 3.8% (n = 290,000); AID 485317; inhibition, % (test concentration not listed); P55789; purified ALR, DTT oxidation, H2O2 HRP-luminol luminescence;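 active = mean replicate inhibition above about 79%, with every replicate also reaching it, limit read from the data; inconclusive = only one of the two criteria met; inactive = mean below limit and not every replicate reaching it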
Target sequence (P55789 whole entry, looked up): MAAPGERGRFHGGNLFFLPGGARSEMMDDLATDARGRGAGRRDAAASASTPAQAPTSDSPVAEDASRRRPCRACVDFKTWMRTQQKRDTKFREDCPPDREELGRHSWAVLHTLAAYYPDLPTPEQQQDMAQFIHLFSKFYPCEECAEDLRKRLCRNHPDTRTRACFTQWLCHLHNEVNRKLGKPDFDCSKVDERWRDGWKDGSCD
NALP1 inh = inhibitors of NALP1 inflammasome in yeast. AID 2071. inhibition, % at 10 µM. S. cerevisiae NALP1/ASC/caspase-1 growth, X-gal OD620, 72 h. actives 0.61% (n = 280,000); in the data active = inhibition mostly above about 24%, no sharp cut-off; inactive = mostly below about 32%
Starred values were filed as active, the others as inactive; ? = inconclusive; . = not tested or not shown; ! = not confirmed by another sample.

SMILES	ATG4B inh	Calb FLC	UCH37 DUB inh	NLRP3 yeast inh	ALR inh	NALP1 inh
CC(C)c1ccc(NC2CCCN(C(=O)CCn3cnnn3)C2)cc1 (configuration not stated)	6	7	-1	11	67	2
CCOC(=O)c1c(-c2ccc(C)cc2)cn2ccccc12	28	-2	-145	10	-16	1
O=C(c1cc2c(s1)CCCCC2)N1CCN(c2ncccn2)CC1	2	76*	1	21	-4	-1
Cc1[nH][nH]c(=O)c1C(c1ccc(-c2ccccc2C(=O)O)o1)c1c(C)[nH][nH]c1=O	-4	-32	24*	.	-19	-8
Cc1cc[n+](-c2[nH]c(=O)sc2C=NNC([S-])=Nc2ccccc2)cc1	.	.	23*	.	.	.
CC(C)(C=NNC(=O)CSCc1ccc(Cl)cc1)CCC#N	.	.	0	.	.	.
CCC(=O)Nc1ccc(C(=O)NCCCn2ccnc2)cc1	-4	0	-4	11	100*	13
NC(=O)c1oc2ccccc2c1NC(=O)C1CCCCC1	-9	-5	3	-10	96*	.
Cc1ccc(C2Cc3cc(O)c(O)cc3CN2)cc1 (configuration not stated)	7	-20	3	7	99*	.
CC1CCc2c(sc3ncnc(N4CCOCC4)c23)C1 (configuration not stated)	-5	88*	0	3	-1	.
CCN(CC)c1ccc(C=NNC(=O)c2cccc(S(=O)(=O)Nc3ccccc3OC)c2)cc1	.	.	-49	.	.	.
CCOC(=O)CSc1cc(C)nc2ccc(OC)cc12	-10	20	-2	25	98*	-4
CSCC[C@H](NC(=O)OC(C)(C)C)C(=O)NN=Cc1ccc2nccnc2c1	.	.	5	.	.	.
Nn1c(SCC(=O)Nc2ccc(F)cc2)nnc1C1CCCCC1	-6	4	0	-14	0	4
CCOC(=O)N1CCC(NC(=O)CS(=O)(=O)Cc2nc(-c3ccc(OC)cc3)oc2C)CC1	-2	0	5	12	-1	15
COc1ccc(CCNC(=O)COC(=O)CCC(=O)c2ccc(F)cc2)cc1	-12	0	5	-17	85*	20
O=c1[nH][nH]c(-c2ccccc2O)c1C(C[N+](=O)[O-])c1ccccc1 (configuration not stated)	-7	21	.	31	54	.
C=CCn1c(Cn2nnc3ccccc32)nnc1SCC(=O)NN=Cc1cc(Br)cc(OC)c1O	.	.	10	.	.	.
CS(=O)(=O)NCc1nnc(SCc2c(F)cccc2Cl)o1	-3	3	3	10	-8	-19
O=C(CSc1nnc(C2CC2)n1-c1ccccc1)Nc1ccc(N2CCOCC2)cc1	1	-3	0	13	98*	-30
CC(=O)Nc1sc(NN=Cc2ccco2)nc1-c1cccs1	.	.	10	.	.	.
Cc1cccc(NC(=O)CSCC(=O)Nc2ccccc2N2CCCC2)c1	7	-4	.	15	99*	22
CCOC(=O)C1=C(CS(=O)(=O)c2ccc(C)cc2)NC(=O)NC1c1cc(OC)c(O)c(OC)c1 (configuration not stated)	-7	-3	4	10	-25	-4
CC(=NOC(=O)CC(C)C)c1cc(-c2ccc(Cl)cc2)no1	.	.	0	.	.	.
COc1cccc(C2c3[nH]c4ccccc4c3C[C@H]3C(=O)N(c4ccccc4C(=O)N4CCC(C(=O)O)CC4)C(=O)N23)c1 (some centres not stated)	-6	-2	2	-10	98*	16
SMILES	ATG4B inh	Calb FLC	UCH37 DUB inh	NLRP3 yeast inh	ALR inh	NALP1 inh
Cc1ccc(NC(=O)CN2C(=O)N/C(=C/c3cccn3-c3ccc(C(=O)O)cc3)C2=O)cc1	17	.	21*	.	97*	21
CCOC(=O)C1=C(O)/C(=C/c2cccc(OC)c2O)N=C1C	0	0	13	4	78*	1
O=C(Nc1cccc(S(=O)(=O)N2CCCCC2)c1)c1ccccc1NS(=O)(=O)c1ccc(F)cc1	-14	54	-27	10	-2	4
CC(C)CC1(C(=O)O)NC(c2ccccc2O)C2C(=O)N(C(C)C)C(=O)C21 (configuration not stated)	-8	0	2	21	93*	-3
CCOC(=O)C1=C(C)n2c(sc(=Cc3cccc([N+](=O)[O-])c3)c2=O)=NC1c1ccc(O)c(OC)c1 (configuration not stated)	.	.	2	.	.	.
Cc1cccc(NC2=CC(=NS(=O)(=O)c3cccs3)c3ccccc3C2=O)c1	.	.	50*	.	.	.
COC(=O)CSC1=NS(=O)(=O)c2ccccc21	2	1	.	20	100*	-9
Cc1ccc(C=NNC(=O)Cc2c(F)cccc2Cl)s1	.	.	2	.	.	.
Cc1cc(C)c(O)c(-c2cc(C(=O)Nc3cccnc3)[nH]n2)c1	-11	-9	2	4	98*	2
COC(=O)NN=Cc1ccccc1OCCOc1ccc(OC)cc1	.	.	1	.	.	.
O=S(=O)(c1cnccc1N1CCN(N=Cc2ccc(Cl)cc2)CC1)N1CCCCC1	.	.	4	.	.	.
Cc1ccc(C(C)C)c(OCC(=O)NN=Cc2ccc(S(=O)(=O)O)o2)c1	.	.	4	.	.	.
Cc1ccc(OCCCC(=O)NCc2ccco2)c(C)c1	.	0	7	13	95*	-11
Clc1nc(CN2CCCCC2)nc2sc3c(c12)CCCC3	-6	25	-5	39	19	20
Cc1cc(NC(=O)c2ccc([N+](=O)[O-])o2)ccc1NC(=O)c1ccco1	-6	58*	6	.	.	8
COc1ccc(NC(=O)ON=C2CCCc3ccc(OC)cc32)cc1	.	.	-1	.	.	.
CC1(c2ccccc2)NC(=O)N(CC(=O)N2CCOCC2)C1=O (configuration not stated)	-2	27	1	-6	-4	36*
O=S(=O)(c1ccc(F)cc1)N1CCN=C1SCc1cccnc1	-2	17	3	4	98*	4
CCOc1cc(/C=N/N=C/c2ccc(O)c(OCC)c2)ccc1O	-6	-2	.	-28	7	23
CCC(=O)c1ccc2c(c1)N(CCCN(C)C)c1ccccc1S2	-2	.	2	28	98*	.
COC(=O)c1ccc(CSc2nc3scc(-c4cccs4)c3c(=O)[nH]2)o1	54*	47	0	15	-14	10
Cc1nnc(SCC(=O)Nc2ccc(F)cc2)n(N)c1=O	-3	-3	4	4	-30	9
COc1cc(C=Nn2cnnc2)ccc1OCc1ccccc1	.	.	-3	.	.	.
O=C1CCCC2=C1C(c1ccc(O)c(O)c1)Nc1ccc3ccccc3c12 (configuration not stated)	-13	3	-28	14	98*	.
